Data set [1] can be described thus: Plasma concentration in diet-induced obesity cynomolgus monkey model at 8 ug/kg, sc for 6 weeks measured 2 hrs post dose on day 43 by LC-MS analysis. Format: ADME, organism-based, Macaca fascicularis. Conditions: 0.008 mg/kg. The essentials: (§1)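 Obese diabetic cynomolgus monkeys were dosed once daily sc with PBS-diluted drug for 6 weeks. On day 43, blood was drawn just before dosing and at 1, 2, 4, 8 and 22 h after, into EDTA-2K tubes. Plasma was separated at 2500 × g for 10 min at 4 °C. The dual agonist was measured by LC-MS after protein precipitation; liraglutide was measured by ELISA.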

A short description of data set [2]: Solubility in pH 4.5 acetate buffer at 10 mg/ml after 2 hrs by UPLC-UV analysis. Format: physicochemical. The gist of the method: (§2)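 Buffers were 100 mM sodium acetate pH 4.5 or 100 mM sodium phosphate pH 7.4, with or without 0.5% phenol. Solid peptide was dispersed at 10 mg/mL, with content corrected by UPLC-MS and ion chromatography, and gently agitated for 2 h. After centrifugation (15 min, 3000 rcf), the supernatant was diluted 1:10 and quantified by UPLC-UV against a DMSO standard curve.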

For data set [3], the target named is Glucagon-like peptide 1 receptor (Homo sapiens, UniProt P43220). The data set is described as follows: Agonist activity at human GLP1R expressed in HEK293 cells assessed as cAMP accumulation after 30 mins by HTRF assay. Format: functional, cell-based.
Data set [4] is described as follows: Plasma concentration in diet-induced obesity cynomolgus monkey model at 8 ug/kg, sc for 6 weeks measured […] dose on day 43 by LC-MS analysis. It counts as ADME, organism-based, Macaca fascicularis. The note with it: 0.008 mg/kg. The essentials: as §1
Data set [5] in a line: Plasma concentration in diet-induced obesity cynomolgus monkey model at 8 ug/kg, sc for 6 weeks measured 1 hr post dose on day 43 by LC-MS analysis. Format: ADME, organism-based, Macaca fascicularis. Conditions: 0.008 mg/kg. The gist of the method: as §1
Data set [6] can be described thus: AUC (0 to 22 hrs) in diet-induced obesity cynomolgus monkey model at 8 ug/kg, sc for 6 weeks on day 43 by LC-MS analysis. Format: ADME, organism-based, Macaca fascicularis. The arrangement: dose 8 ug/kg, time < 22 hr, route subcutaneous. The note with it: in vivo, 0.008 mg/kg. The essentials:
as §1

A short description of data set [7]: Solubility in pH 4.5 acetate buffer at 10 mg/ml after 2 hrs in presence of 0.5% phenol by UPLC-UV analysis.
Data set [8] deals with Cynomolgus monkey. The data set is described as follows: Antiobesity activity in diet-induced obesity cynomolgus monkey model assessed as reduction in body weight at 1.5 ug/kg on day 1 to 3, 3 ug/kg on day 4 to 6, 4.5 ug/kg on day 7 to 9, 6 ug/kg from day 10 to 17 and 8 ug/kg on day 18 to 42 administered sc once daily measured every 3 to 4 days during compound dosing relative to control. Format: functional, Macaca fascicularis. The arrangement: scale not given: the % may be the effect or the level left. The essentials: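 Obese diabetic cynomolgus monkeys were offered about 680 kcal/day. They were block-randomized into 3 groups by body weight, fasted glucose and %HbA1C. Dosing was once daily sc in PBS vehicle over a 6-week study with ramped doses. Food and water intake were logged daily, and body weight was measured every 3–4 days. Two insulin-requiring vehicle animals were excluded.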

Data set [9] deals with Glucagon-like peptide 1 receptor (Macaca fascicularis, UniProt F8V479). The data set is described as follows: Agonist activity at monkey GLP1R expressed in HEK293 cells assessed as cAMP accumulation after 30 mins by HTRF assay. Format: cell-based, Macaca mulatta.
For data set [10], the system named is Cynomolgus monkey. The data set is described as follows: Hypoglycemic activity in diet-induced obesity cynomolgus monkey model assessed as plasma HbA1c level at 1.5 ug/kg on day 1 to 3, 3 ug/kg on day 4 to 6, 4.5 ug/kg on day 7 to 9, 6 ug/kg from day 10 to 17 and 8 ug/kg on day 18 to 42 administered sc once daily measured on day 43 post last dose (reference value: 8.7 +/- 0.8%). Format: functional, Macaca fascicularis.

Data set [11] is described as follows: Plasma concentration in diet-induced obesity cynomolgus monkey model at 8 ug/kg, sc for 6 weeks measured 8 hrs post dose on day 43 by LC-MS analysis. Format: ADME, organism-based, Macaca fascicularis. Conditions: 0.008 mg/kg. The gist of the method:
as §1

In data set [12] the test system is Cynomolgus monkey. The data set is described as follows: Potency index, ratio of liraglutide dose to compound dose for antiobesity activity in diet-induced obesity cynomolgus monkey model assessed as reduction in body weight administered sc once daily measured every 3 to 4 days during compound dosing. Format: functional, Macaca fascicularis.
Data set [13] can be described thus: Ratio of EC50 for monkey glucagon receptor expressed in HEK293 cells to EC50 for human glucagon receptor expressed in HEK293 cells. Format: cell-based. The gist of the method: (§3)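 HEK293 lines stably expressing human or monkey receptor were detached with accutase. Cells were resuspended at 400 000 cells/mL in HBSS/20 mM HEPES/0.1% BSA/2 mM IBMX and exposed to peptide for 30 min at room temperature. cAMP was read by HTRF (665/620 nm) after 1 h lysis.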

Data set [14] is described as follows: Plasma concentration in diet-induced obesity cynomolgus monkey model at 8 ug/kg, sc for 6 weeks measured 4 hrs post dose on day 43 by LC-MS analysis. Format: ADME, organism-based, Macaca fascicularis. Conditions: 0.008 mg/kg. The essentials: as §1
Data set [15] is described as follows: Solubility in pH 4.5 acetate buffer at 10 mg/ml after 2 hrs by UPLC-UV analysis.
Data set [16] is described as follows: Plasma concentration in diet-induced obesity cynomolgus monkey model at 8 ug/kg, sc for 6 weeks measured 22 hrs post dose on day 43 by LC-MS analysis. Format: ADME, organism-based, Macaca fascicularis. Conditions: 0.008 mg/kg. The gist of the method: as §1
Data set [17] addresses T1, Gastric inhibitory polypeptide receptor (Homo sapiens, UniProt P48546).
T1 sequence (P48546 whole entry): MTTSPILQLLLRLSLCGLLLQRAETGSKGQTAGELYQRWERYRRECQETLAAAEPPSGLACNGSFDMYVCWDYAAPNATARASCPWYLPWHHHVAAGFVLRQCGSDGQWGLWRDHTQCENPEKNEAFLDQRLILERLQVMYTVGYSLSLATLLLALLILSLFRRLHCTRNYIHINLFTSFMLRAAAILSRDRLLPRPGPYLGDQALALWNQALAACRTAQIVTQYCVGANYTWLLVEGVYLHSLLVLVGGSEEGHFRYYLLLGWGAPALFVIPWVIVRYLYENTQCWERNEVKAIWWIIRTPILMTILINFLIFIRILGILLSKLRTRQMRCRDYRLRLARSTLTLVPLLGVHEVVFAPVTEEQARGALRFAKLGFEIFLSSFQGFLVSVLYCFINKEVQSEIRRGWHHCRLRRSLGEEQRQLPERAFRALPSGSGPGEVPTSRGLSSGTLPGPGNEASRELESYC
The data set is described as follows: Agonist activity at human GIP receptor expressed in HEK293 cells assessed as cAMP accumulation after 30 mins by HTRF assay. It counts as functional, cell-based.

The nature of data set [18]: Agonist activity at monkey glucagon receptor expressed in HEK293 cells assessed as cAMP accumulation after 30 mins by HTRF assay. It counts as cell-based, Macaca mulatta. The note with it: Macaca mulatta, HEK293, 0.5 h. The gist of the method:
as §3

For another data set, the target named is Glucagon receptor (Homo sapiens, UniProt P47871). The data set is described as follows: Agonist activity at human glucagon receptor expressed in HEK293 cells assessed as cAMP accumulation after 30 mins by HTRF assay. Format: functional, cell-based.
The species entered for the next data set is Homo sapiens. The data set is described as follows: Selectivity ratio of EC50 for human glucagon receptor expressed in HEK293 cells to EC50 for human GLP1R expressed in HEK293 cells. It counts as cell-based. The essentials: as §3
Data set [19] can be described thus: Agonist activity at monkey GIP receptor expressed in HEK293 cells assessed as cAMP accumulation after 30 mins by HTRF assay. It counts as cell-based, Macaca mulatta. The note with it: Macaca mulatta, HEK293, 0.5 h. The gist of the method:
as §3

Data set [20] in a line: Solubility in pH 4.5 acetate buffer at 10 mg/ml after 2 hrs in presence of 0.5% phenol by UPLC-UV analysis. It counts as physicochemical. The essentials:
as §2

The structures appear in SMILES notation.

Data on one molecule can be found in ChEMBL document CHEMBL4118251 (J Med Chem, 2018).

Sequence of Glucagon receptor (P47871 whole entry): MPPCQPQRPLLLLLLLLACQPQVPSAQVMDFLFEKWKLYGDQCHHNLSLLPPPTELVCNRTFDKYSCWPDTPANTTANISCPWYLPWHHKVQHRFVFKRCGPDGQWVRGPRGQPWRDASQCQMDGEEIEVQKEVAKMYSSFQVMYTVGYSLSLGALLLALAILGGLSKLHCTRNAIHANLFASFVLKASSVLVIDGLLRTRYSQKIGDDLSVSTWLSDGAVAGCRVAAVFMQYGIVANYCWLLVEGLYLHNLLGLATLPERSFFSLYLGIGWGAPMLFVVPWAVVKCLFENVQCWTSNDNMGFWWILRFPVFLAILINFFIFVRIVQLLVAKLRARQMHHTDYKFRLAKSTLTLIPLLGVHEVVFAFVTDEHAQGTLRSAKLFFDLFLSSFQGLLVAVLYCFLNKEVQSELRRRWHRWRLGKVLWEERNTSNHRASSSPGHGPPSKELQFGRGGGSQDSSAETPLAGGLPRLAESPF
Sequence of Glucagon-like peptide 1 receptor (Homo sapiens, UniProt P43220) (P43220 whole entry): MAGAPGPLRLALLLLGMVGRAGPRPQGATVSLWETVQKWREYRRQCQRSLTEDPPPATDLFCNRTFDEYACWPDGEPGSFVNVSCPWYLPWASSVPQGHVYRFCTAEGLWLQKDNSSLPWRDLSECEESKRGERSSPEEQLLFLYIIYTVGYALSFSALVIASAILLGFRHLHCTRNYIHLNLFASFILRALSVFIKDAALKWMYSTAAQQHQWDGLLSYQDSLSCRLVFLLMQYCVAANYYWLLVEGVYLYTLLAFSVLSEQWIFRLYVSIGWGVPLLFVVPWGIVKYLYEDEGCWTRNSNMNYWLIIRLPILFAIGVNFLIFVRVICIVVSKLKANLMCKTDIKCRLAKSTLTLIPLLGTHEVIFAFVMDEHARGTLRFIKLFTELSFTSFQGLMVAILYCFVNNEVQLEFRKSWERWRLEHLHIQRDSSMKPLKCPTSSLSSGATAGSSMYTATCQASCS
Sequence of Glucagon-like peptide 1 receptor (Macaca fascicularis, UniProt F8V479) (F8V479 whole entry): as the sequence (P43220 whole entry) above, with A4T, M17V, S135N, F143S, S225G, L228V, L260F, W264R, I272V counted along it

As to `CCCCCCCCCCCCCCCCC(=O)[C@H](CCN[C@@H](CCC(=O)NCCCC[C@H](NC(=O)[C@H](CCC(N)=O)NC(=O)[C@H](CCCCN)NC(=O)[C@H](CO)NC(=O)[C@H](CC(C)C)NC(=O)[C@H](CC(=O)O)NC(=O)[C@H](CO)NC(=O)[C@@H](NC(=O)[C@H](Cc1ccccc1)NC(=O)[C@@H](NC(=O)CNC(=O)[C@H](CCC(N)=O)NC(=O)C(C)(C)NC(=O)[C@@H](N)Cc1cnc[nH]1)[C@@H](C)O)[C@@H](C)O)C(=O)N[C@@H](CC(=O)O)C(=O)N[C@@H](CCC(=O)O)C(=O)N[C@@H](CCC(N)=O)C(=O)N[C@@H](CCCNC(=N)N)C(=O)N[C@@H](C)C(=O)N[C@@H](CCCCN)C(=O)N[C@@H](CC(C)C)C(=O)N[C@@H](Cc1ccccc1)C(=O)N[C@H](C(=O)N[C@@H](CCC(=O)O)C(=O)N[C@@H](Cc1c[nH]c2ccccc12)C(=O)N[C@@H](CC(C)C)C(=O)NC(C)(C)C(=O)N[C@@H](C)C(=O)NCC(=O)NCC(=O)N1CCC[C@H]1C(=O)N1CCC[C@H]1C(=O)N[C@@H](CO)C(=O)N[C@@H](C)C(=O)N[C@@H](CCCCN)C(=O)N1CCC[C@H]1C(=O)N1CCC[C@H]1C(=O)N1CCC[C@H]1C(=O)N[C@@H](CCCCN)C(N)=O)[C@@H](C)CC)C(=O)O)C(=O)O`, the concentration at 2 h in data set [1] stood at 28 ng/mL. The solubility at 2 h in data set [2], in data set [7], in data set [15] and in data set [20] was at least 10000 µg/mL each time. Moreover, the EC50 in [3] was 0.0018 nM; in data set [9] it was 0.002 nM; in data set [17], 2.03 nM; in data set [18] it was 0.129 nM; at Glucagon receptor, 0.029 nM; in data set [19] it was 2.05 nM. In [4], this molecule returned a concentration at 1008 h of 0.66 ng/mL. The concentration at 1 h in data set [5] came to 21.6 ng/mL. In [6], this molecule displayed an AUC at 22 h of 254 ng·h/mL. Further, the Activity with Cynomolgus monkey [8] was 6.9%; in the data set on Cynomolgus monkey [10], 7.1%. In data set [11], the concentration at 8 h is 12.4 ng/mL. Also, the Ratio in the data set with Cynomolgus monkey [12] was determined as 5. The Ratio EC50 in [13] is 4; in the data set listed under Homo sapiens it was 10 to 15. Further, the concentration at 4 h in data set [14] stood at 24.3 ng/mL. Further, the concentration at 22 h in data set [16] was determined as 0.69 ng/mL.
